In ChEMBL document CHEMBL1157090, “Diarylheptanoid from Pleuranthodium racemigerum with in vitro prostaglandin E(2) inhibitory and cytotoxic activity” (J Nat Prod, 2010):

Columns and labels:
MCF7 = experiment: Cytotoxicity against human MCF7 cells after 24 hrs by ATPLite assay; format: functional, cell-based; conditions: MCF7, 24 h
Method in brief: (§1)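 Cells grown in appropriate medium were exposed to test compounds at five concentrations for 24 h (5% CO2). Viability was read as cellular ATP by ATPLite luciferase luminescence and quantified against an ATP standard curve. Samples were run in triplicate, and IC50 was calculated from the concentration series.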

NIH3T3 [1] = experiment: Cytotoxicity against mouse 3T3 cells after 3 hrs by ATPLite assay; format: cell-based; conditions: NIH3T3, 3 h
PC-3 = experiment: Cytotoxicity against human PC3 cells after 24 hrs by ATPLite assay; format: functional, cell-based; conditions: PC-3, 24 h; method in brief: as §1
[2] = Cytotoxicity against mouse P388D1 cells after 24 hrs by ATPLite assay; format: functional, cell-based; conditions: P388D1, 24 h; method in brief: as §1
Caco-2 = experiment: Cytotoxicity against human Caco-2 cells after 24 hrs by ATPLite assay; format: functional, cell-based; conditions: Caco-2, 24 h; method in brief: as §1
HepG2 = experiment: Cytotoxicity against human HepG2 cells after 24 hrs by ATPLite assay; format: functional, cell-based; conditions: HepG2, 24 h; method in brief: as §1
NIH3T3 [3] = experiment: Inhibition of PGE2 production in calcium ionophore […] stimulated mouse 3T3 cells after 3 hrs; format: functional, cell-based; conditions: NIH3T3, 3 h
Method in brief: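 3T3 cells in DMEM with 10% FBS were seeded at 2 × 10^5 cells/mL, held ~20 h at 37 °C and 5% CO2, then given test substance (DMSO stock, 10 mg/mL) for 3 h. […] (5 mM DMSO stock) was added for 20 min. Supernatant PGE2 was measured by EIA, in triplicate, as % inhibition versus solvent-treated stimulated cells.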

Row | SMILES | IC50 (MCF7) | IC50 (NIH3T3 [1]) | IC50 (PC-3) | IC50 [2] | IC50 (Caco-2) | IC50 (HepG2) | IC50 (NIH3T3 [3])
1 | COc1ccc(C/C=C/CCCCc2ccc(O)cc2)cc1 | 56.9 µM | 52.8 µM | 23.6 µM | 117 µM | 44.8 µM | 40.6 µM | 34 µM
2 | COc1cc(/C=C/C(=O)CC(=O)/C=C/c2ccc(O)c(OC)c2)ccc1O [CURCUMIN] | 51.5 µM |  | 22.7 µM | 75.7 µM | 48.6 µM | 43.8 µM | 
